Test results published in ChEMBL document CHEMBL2016531, “Identification of NAE Inhibitors Exhibiting Potent Activity in Leukemia Cells: Exploring the Structural Determinants of NAE Specificity” (ACS Med Chem Lett, 2011).
Activity calls are given as the source filed them. The rule behind the calls is not given here.

Columns and labels:
[1] = target: Ubiquitin-like modifier-activating enzyme 5 (Homo sapiens) (UniProt Q9GZZ9); assay: Inhibition of human recombinant UBA5 assessed as inhibition of […]-UFM1 complex formation at 10 uM after 1.5 hrs by Western blot analysis
How it was run: (§1)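 Cell-free gel assay. Purified human recombinant E1 incubated with its matching Ub/Ubl and E2 in 50 mM HEPES pH 7.4, 5 mM MgCl2, 1–20 μM ATP. Inhibitor at 0, 0.001, 0.01, 0.1, 1 or 10 μM, 1.5 h at room temperature. Products resolved by SDS-PAGE, immunoblotted and detected by ECL; densitometry used for semiquantitation.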

[2] = target: T1, NEDD8-activating enzyme E1 catalytic subunit (Homo sapiens) (UniProt Q8TBC4); assay: Inhibition of UBA3-mediated NEDD8 activation at […] after 1.5 hrs by Western blot analysis
T1 sequence (whole entry): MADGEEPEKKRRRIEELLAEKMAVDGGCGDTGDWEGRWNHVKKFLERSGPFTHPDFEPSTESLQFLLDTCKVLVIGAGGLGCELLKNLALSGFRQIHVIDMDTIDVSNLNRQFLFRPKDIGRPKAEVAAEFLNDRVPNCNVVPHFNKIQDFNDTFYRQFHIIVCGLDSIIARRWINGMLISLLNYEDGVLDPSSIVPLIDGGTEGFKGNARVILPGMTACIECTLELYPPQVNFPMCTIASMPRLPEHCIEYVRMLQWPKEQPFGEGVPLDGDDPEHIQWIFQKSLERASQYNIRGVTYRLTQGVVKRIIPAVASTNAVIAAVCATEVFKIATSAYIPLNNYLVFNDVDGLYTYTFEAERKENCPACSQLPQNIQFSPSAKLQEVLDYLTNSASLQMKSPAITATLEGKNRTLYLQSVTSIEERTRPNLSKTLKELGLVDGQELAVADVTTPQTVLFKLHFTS

[3] = target: Insulin-like growth factor 1 receptor (Homo sapiens) (UniProt P08069); assay: Inhibition of IGF1R assessed as remaining activity at 0.1 uM by radiolabeled kinase assay relative to control
[4] = target: Death-associated protein kinase 1 (Homo sapiens) (UniProt P53355); assay: Inhibition of DAPK1 assessed as remaining activity at 0.1 uM by radiolabeled kinase assay relative to control
Homo sapiens = species on record: Homo sapiens; assay: Inhibition of human recombinant UAE assessed as inhibition of UbcH6-Ub complex formation at 0.001 to 10 uM after 1.5 hrs by Western blot analysis; how it was run: as §1
[5] = target: SUMO-activating enzyme (Homo sapiens) (UniProt Q9UBE0+Q9UBT2); assay: Inhibition of human recombinant SAE1/2 assessed as inhibition of SUMO1-UbcH9 complex formation at 0.001 to 10 uM after 1.5 hrs by Western blot analysis; assay type: protein-complex assay; how it was run: as §1

Insulin-like growth factor 1 receptor (Homo sapiens), sequence (P08069 31-736 limits assumed): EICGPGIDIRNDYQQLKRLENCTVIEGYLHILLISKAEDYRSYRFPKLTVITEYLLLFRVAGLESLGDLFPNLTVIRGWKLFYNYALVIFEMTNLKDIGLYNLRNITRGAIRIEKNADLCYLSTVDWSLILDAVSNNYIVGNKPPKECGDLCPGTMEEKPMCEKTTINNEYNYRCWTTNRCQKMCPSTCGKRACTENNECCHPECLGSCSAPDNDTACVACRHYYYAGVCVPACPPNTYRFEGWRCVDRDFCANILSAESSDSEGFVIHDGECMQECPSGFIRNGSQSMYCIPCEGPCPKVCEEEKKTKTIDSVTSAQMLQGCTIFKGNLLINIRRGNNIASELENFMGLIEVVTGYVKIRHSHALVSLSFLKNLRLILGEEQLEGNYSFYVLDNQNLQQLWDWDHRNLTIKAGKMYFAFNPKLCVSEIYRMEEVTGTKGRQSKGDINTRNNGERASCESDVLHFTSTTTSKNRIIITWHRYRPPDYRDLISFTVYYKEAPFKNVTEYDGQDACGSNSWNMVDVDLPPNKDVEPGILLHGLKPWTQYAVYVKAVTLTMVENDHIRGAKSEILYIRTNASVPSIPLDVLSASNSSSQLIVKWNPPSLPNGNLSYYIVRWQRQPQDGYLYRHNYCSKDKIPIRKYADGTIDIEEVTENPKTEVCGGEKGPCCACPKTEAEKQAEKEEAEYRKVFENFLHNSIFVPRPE
Insulin-like growth factor 1 receptor (Homo sapiens), sequence (P08069 741-1367 limits assumed): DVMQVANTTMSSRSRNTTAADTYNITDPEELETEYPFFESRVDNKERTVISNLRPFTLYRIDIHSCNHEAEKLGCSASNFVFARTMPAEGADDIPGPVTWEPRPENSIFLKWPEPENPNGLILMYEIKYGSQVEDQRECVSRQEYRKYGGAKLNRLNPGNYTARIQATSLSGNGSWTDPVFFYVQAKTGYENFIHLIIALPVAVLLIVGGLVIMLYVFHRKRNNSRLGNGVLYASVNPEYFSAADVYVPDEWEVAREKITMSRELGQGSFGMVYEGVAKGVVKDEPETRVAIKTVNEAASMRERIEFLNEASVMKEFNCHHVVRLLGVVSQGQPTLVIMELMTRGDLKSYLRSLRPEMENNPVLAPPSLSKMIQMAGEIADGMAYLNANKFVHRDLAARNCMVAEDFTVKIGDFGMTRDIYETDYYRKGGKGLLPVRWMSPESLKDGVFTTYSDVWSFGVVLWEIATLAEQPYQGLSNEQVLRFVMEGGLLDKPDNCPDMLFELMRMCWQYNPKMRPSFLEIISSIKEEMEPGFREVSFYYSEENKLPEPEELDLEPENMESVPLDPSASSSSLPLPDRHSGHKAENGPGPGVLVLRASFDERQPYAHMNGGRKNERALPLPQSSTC
Death-associated protein kinase 1 (Homo sapiens), sequence (P53355 whole entry, looked up): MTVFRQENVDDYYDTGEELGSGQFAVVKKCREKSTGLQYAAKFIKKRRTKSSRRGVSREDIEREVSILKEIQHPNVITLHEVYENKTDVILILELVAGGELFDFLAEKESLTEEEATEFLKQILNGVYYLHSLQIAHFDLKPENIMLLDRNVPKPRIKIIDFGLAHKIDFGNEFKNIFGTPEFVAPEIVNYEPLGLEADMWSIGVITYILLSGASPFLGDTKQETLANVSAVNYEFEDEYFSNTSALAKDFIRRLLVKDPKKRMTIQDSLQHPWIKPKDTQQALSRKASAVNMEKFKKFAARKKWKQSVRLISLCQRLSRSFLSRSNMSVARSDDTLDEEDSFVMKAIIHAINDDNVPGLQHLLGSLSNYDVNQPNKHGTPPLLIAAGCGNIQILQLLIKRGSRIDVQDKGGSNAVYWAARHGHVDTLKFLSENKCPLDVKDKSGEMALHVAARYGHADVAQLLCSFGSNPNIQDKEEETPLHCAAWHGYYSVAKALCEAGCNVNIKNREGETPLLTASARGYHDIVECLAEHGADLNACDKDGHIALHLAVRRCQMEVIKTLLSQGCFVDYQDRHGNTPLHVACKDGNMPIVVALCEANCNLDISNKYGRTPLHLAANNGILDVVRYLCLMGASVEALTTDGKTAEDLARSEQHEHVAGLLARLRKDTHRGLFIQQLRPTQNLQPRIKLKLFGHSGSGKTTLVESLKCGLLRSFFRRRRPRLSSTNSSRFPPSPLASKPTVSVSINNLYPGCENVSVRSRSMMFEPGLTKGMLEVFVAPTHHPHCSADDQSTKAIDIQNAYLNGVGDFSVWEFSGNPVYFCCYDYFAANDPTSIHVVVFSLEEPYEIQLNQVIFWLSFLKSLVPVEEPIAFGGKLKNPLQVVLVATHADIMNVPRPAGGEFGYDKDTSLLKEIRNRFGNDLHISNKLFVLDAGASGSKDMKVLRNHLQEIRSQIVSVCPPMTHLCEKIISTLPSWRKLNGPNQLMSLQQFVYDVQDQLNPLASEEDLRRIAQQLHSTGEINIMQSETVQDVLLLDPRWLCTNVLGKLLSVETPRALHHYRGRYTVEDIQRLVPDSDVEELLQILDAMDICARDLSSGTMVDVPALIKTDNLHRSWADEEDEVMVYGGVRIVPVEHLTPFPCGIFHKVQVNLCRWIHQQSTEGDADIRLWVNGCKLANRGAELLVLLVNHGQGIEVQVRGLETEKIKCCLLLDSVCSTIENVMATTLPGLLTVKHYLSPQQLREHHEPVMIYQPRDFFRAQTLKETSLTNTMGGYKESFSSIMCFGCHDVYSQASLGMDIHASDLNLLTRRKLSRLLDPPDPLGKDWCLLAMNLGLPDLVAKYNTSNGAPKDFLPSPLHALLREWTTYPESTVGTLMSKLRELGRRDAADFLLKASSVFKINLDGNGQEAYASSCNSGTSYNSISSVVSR
Ubiquitin-like modifier-activating enzyme 5 (Homo sapiens), sequence (Q9GZZ9 whole entry): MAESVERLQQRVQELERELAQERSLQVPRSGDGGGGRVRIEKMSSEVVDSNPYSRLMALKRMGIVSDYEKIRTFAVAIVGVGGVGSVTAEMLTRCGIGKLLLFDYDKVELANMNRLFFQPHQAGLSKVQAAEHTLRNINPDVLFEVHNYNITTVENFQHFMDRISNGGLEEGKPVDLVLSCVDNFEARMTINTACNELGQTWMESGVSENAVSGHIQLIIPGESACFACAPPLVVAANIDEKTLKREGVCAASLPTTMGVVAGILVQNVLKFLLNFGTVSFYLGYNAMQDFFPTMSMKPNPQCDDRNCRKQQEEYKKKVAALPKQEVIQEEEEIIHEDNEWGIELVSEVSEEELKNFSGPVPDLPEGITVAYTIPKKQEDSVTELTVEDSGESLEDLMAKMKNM

CCCCCCNc1ncnc2c1ncn2[C@@H]1O[C@H](COS(N)(=O)=O)[C@@H](O)[C@H]1O
inhibition [1]: inactive
inhibition [2]: Active
Activity [3]: 100%
Activity [4]: 88.5%
inhibition (Homo sapiens): Active
inhibition [5]: Active
